Sampled rows, rich in hits. Any-hit rate of the full collection: about 4.8%.
PTK2B oligo ant: antagonists of human Pyk2 oligomerization | Q293 cells, Pyk2 FERM NanoBiT luminescence; stronger effect = lower value | z-score (the deposit names both 25 µM and 10 µM) | actives 0.83% (n = 99,000);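 active = Z-score of -3 or lower, scaled per plate to the spread of control and sample wells; inactive = z-score above -3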;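 note: negative z-score means lost luminescence so less FERM oligomerization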
ERa coact pot: ER-alpha (human) coactivator binding potentiation; TR-FRET ERalpha-LBD/SRC-Cy5 coactivator binding, 2 h; 100 = basal binding, no effect; coactivator binding (% of control), % at 25.6 µM; actives 1.3% (n = 86,000); P03372; in the data active = activity above about 200%;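 note: binding measured in presence of low estradiol as agonist stimulus; 0% = peptide alone without receptor and 100% = receptor with peptide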
ERb SRC1 inh: blocks coactivator binding to human estrogen receptor beta. actives 1.3% (n = 86,000). AID 633. TR-FRET ER-beta LBD / SRC1-Cy5 peptide binding; receptor agonist-loaded with 1 µM estradiol. inhibition, % at 25.6 µM. Q92731;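 active = compounds whose percent inhibition of the receptor-coactivator binding signal exceeds about 50% in the single-dose screen, limit read from the data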;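 note: 0% = receptor plus peptide wells without compound and 100% = peptide-only wells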
ERa SRC1 inh: ER-alpha (human) coactivator binding inhibition | P03372 | TR-FRET ER-alpha LBD / SRC-1 peptide, estradiol-bound | inhibition, % at 25.6 µM | actives 1.7% (n = 86,000) | AID 629; in the data active = inhibition above about 50%;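 note: 0% = receptor plus peptide control and 100% = peptide only without receptor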
RORa activator: RORA (human) activation; activation, % at 10 µM; CHO-K1 Gal4-RORA LBD luciferase reporter, luminescence; percent increase over mock-subtracted basal signal; actives 1.5% (n = 65,000); P35398;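 active = activation above the mean of all tested compounds plus 3 SD, cut at about 49% in these data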;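 note: 0% = DMSO-treated RORA cells and 100% = added signal equal to DMSO minus mock-transfected cells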
Target sequence (P35398 whole entry, looked up, the tested form may be a part): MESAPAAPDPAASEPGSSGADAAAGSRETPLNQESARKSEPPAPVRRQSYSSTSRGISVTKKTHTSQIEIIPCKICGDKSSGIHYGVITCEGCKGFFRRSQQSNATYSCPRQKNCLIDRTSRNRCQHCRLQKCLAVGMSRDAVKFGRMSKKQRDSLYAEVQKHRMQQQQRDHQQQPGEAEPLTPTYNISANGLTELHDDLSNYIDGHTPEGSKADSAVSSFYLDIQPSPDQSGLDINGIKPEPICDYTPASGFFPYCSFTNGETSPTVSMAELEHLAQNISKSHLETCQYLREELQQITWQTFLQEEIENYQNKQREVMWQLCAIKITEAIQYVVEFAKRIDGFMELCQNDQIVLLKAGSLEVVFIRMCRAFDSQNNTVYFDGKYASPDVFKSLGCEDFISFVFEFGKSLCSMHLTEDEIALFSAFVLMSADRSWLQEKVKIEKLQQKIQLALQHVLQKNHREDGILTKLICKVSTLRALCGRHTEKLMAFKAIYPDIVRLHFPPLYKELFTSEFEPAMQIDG
SF1 activator: SF-1 (human) activation; CHO-K1 Gal4-SF-1 LBD luciferase reporter; % increase over DMSO SF-1-specific signal; activation, % at 10 µM; actives 1.9% (n = 65,000);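 active = activation above the mean activation of all tested compounds plus 3 SD, cut at about 50% in these data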
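Material: Transient Gal4-SF-1 LBD reporter, CHO-K1 | Input: 4,000 cells/well | Dosing: One dose, 10 µM compound, 1% DMSO | Incubation: 20 h compound treatment, 37 °C | Detection: SteadyLite luciferase luminescence | Evaluation: Percent activation relative to DMSO median and mock-transfected background | Benchmarks: DMSO-treated SF-1-transfected cells as negative, DMSO-treated mock-transfected cells lacking SF-1 as background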
Numbers without * were called inactive; nt = no result shown; [ ] = another dose, or the depositor's remark.

SMILES	PTK2B oligo ant	ERa coact pot	ERb SRC1 inh	ERa SRC1 inh	RORa activator	SF1 activator
COc1cc2c(C#N)c(N3CCOCC3)nc(N)c2c(N)n1	0.36	95.2	74.7*[fluorescence artefact?]	1.4	-4.2	0.1
O=C(Cn1nnc2ccccc21)OCC(=O)c1ccccc1	-0.35	97.7	4.3	14.7	nt	nt
COC(=O)c1ccccc1NC(=O)c1cc(C2CC2)on1	nt	91.8	0.6	-2.4	-7.5	13.1
Cc1onc(-c2ccccc2)c1C(=O)Nc1nc(-c2cc(F)ccc2F)cs1	0.84	207.6*[fluorescence artefact?]	18.6	6.1	17.8	53.6*
O=C(COc1ccc2ccccc2c1)Nc1ccc(S(=O)(=O)N2CCCCCC2)cc1	1.07	115.6	-9.9	-11.9	nt	nt
CCOC(=O)Cc1cc(=O)n2[nH]c(-c3ccc(C)cc3)cc2n1	0.53	81.9	56.3*	72.5*	nt	nt
CCOC(=O)Nc1nnc(-c2ccc(OC)c(OC)c2)s1	-0.32	113.7	1.6	5.9	-3.3	-4.5
CCOC(=O)C1=C(C)N=C2SC(CC)C(=O)N2C1c1ccc(OC(C)=O)c(OCC)c1 (configuration not stated)	nt	nt	nt	nt	-3.8	12.3
COc1cccc(NC(=O)C23CCC(C)(C(=O)O2)C3(C)C)c1 (configuration not stated)	1.12	97.7	11.3	8.7	nt	nt
CC(=O)Nc1ccc(S(=O)(=O)n2cnc3ccccc32)cc1	-0.24	107.8	-8.7	-5.7	nt	nt
COc1cccc(Cn2c(-c3nonc3N)nc3ccccc32)c1	-2.6	95.5	-2.3	-3.8	12.6	62.3*
COCCCn1c(SCC(=O)Nc2ccc(NC(=O)c3ccco3)c(OC)c2)nc2ccccc2c1=O	-0.15	213.0*[fluorescence artefact?]	45.7	44.0	nt	nt
Cc1ccc(-c2noc(C3CCCN(C(=O)c4ccccc4)C3)n2)o1 (configuration not stated)	-0.21	111.8	-1.0	-3.4	50.0*	28.5
Cc1c(OC(=O)CNC(=O)OC(C)(C)C)ccc2c3c(c(=O)oc12)CCC3	-0.14	121.7	1.7	3.6	7.0	1.6
O=C1c2ccccc2CN1CCNS(=O)(=O)c1ccc2ccccc2c1	1.67	99.0	-3.6	-11.7	nt	nt
O=C1C2CC=C(Cl)CC2C(=O)N1CCN1CCOCC1 (configuration not stated)	0.07	103.2	6.2	-1.1	nt	nt
COC(=O)CNc1nc(-c2cccnc2)nc2ccccc12	-1.77	96.3	5.5	-1.0	10.2	11.4
CCC1CCCCN1C(=O)CSc1nnc(CNC(=O)c2cc(OC)c(OC)c(OC)c2)o1 (configuration not stated)	-0.07	79.0	8.8	3.7	-9.8	10.9
COc1ccc(-c2oc(NC(=O)CSc3nncn3C)c(C#N)c2-c2ccc(OC)cc2)cc1	-3.78*	nt	nt	nt	nt	nt
COc1cc(S(=O)(=O)N2CCN(c3ccccc3F)CC2)ccc1Cl	-3.05*	91.0	7.6	13.4	-2.0	-10.5
O=S(=O)(NCc1ccccc1)c1ccc(S(=O)(=O)N(Cc2cccs2)CC2CCCO2)cc1 (configuration not stated)	0.19	105.5	8.2	10.9	nt	nt
Cc1cccc(NC(c2ccc(O)cc2)c2ccc3ccc(C)nc3c2O)n1 (configuration not stated)	-0.68	320.4*[fluorescence artefact?]	49.9	49.1	nt	nt
CCOC(=O)C1CCN(Cc2cnc(Oc3ccc(N)cc3)s2)CC1	-0.02	nt	nt	nt	nt	nt
CCOC(=O)C1=C(O)/C(=C\c2ccc(OC)c(OC)c2)N=C1C	0.49	117.8	-14.3	-10.4	nt	nt
Cc1cc(N2C(=O)C3CC=CCC3C2=O)no1 (configuration not stated)	2.17	103.6	1.4	-5.3	nt	nt
SMILES	PTK2B oligo ant	ERa coact pot	ERb SRC1 inh	ERa SRC1 inh	RORa activator	SF1 activator
CCOC(=O)c1c(C(F)(F)C(F)(F)C(F)(F)C(F)(F)F)n[nH]c1C	-1.99	92.8	3.9	9.6	-5.3	-15.3
CCOC(=O)N1CCN(S(=O)(=O)c2ccc(Br)s2)CC1	0.35	105.1	-6.9	-9.6	-0.4	-3.6
O=C(CSc1nnc(CNc2ccc(F)cc2)n1Cc1ccccc1)N1CCOCC1	-0.01	94.1	-4.7	0.5	-14.0	-15.7
CCC(C)(C)NC(=O)C(OC(=O)c1ccco1)c1ccccc1OC (configuration not stated)	0.77	109.3	-6.8	6.0	-2.8	21.7
COc1ccccc1C(=O)Nc1cc(Cl)ccc1O	-2.36	109.4	5.4	14.4	-12.8	-22.1
CSc1cccc(NC(=O)CN(c2ccccc2)S(=O)(=O)N(C)C)c1	-0.03	61.5	37.1	50.1*	nt	nt
N#CC1=C(SCC(=O)Nc2cccc3cccnc23)NC(=O)C(C#N)C12CCCCC2 (configuration not stated)	-1.78	51.5	51.5*	65.7*[fluorescence artefact?]	-10.7	-11.7
O=[N+]([O-])c1ccc(N2CCN(S(=O)(=O)c3ccccc3)CC2)cc1NCc1cccnc1	-3.66*	nt	nt	nt	nt	nt
Cc1ccc(-c2cc(-c3ccc(Cl)cc3)c(C#N)c(N)n2)o1	-0.54	74.6	23.5	40.2	-0.2	-2.6
COC(=O)NCc1cccc(CNC(=O)OC)c1	1.01	96.6	-4.1	0.4	5.2	5.5
CCOC(=O)c1sc(-c2ccccc2)cc1N	-0.57	87.7	4.7	-5.8	49.3*	51.5*
O=C(N/N=C/c1cccc(Oc2ccc([N+](=O)[O-])cc2[N+](=O)[O-])c1)c1cncc(Br)c1	-1.4	22.6	39.0	96.0*	nt	nt
Cc1ccc(C2NC(=O)c3c(sc4c3CCN(C)C4)N2)s1 (configuration not stated)	-0.95	28.7	36.2	53.5*[fluorescence artefact?]	13.4	-5.7
CC/C(=N\NC(=O)c1ccc(-c2ccccc2)cc1)C12CC3CC(CC(C3)C1)C2	-0.56	nt	nt	nt	nt	nt
Clc1ccc(-n2ncc3c(NCC4CCCO4)ncnc32)cc1 (configuration not stated)	nt	73.3	54.8*[fluorescence artefact?]	25.7	96.4*	122.1*
COc1cccc(OC)c1C(=O)NC(=S)Nc1ccc2c(c1)Cc1ccccc1-2	-0.18	202.1*	0.1	-1.4	nt	nt
CCOC(=O)C1=C(O)/C(=C/c2cc(OC)c(OC)c(OC)c2)N=C1C	0.52	109.3	-9.3	-17.1	nt	nt
O=C(Cn1nnc2ccccc21)OCC(=O)c1ccc(Cl)c(Cl)c1	-3.97*	102.8	-11.2	-8.4	nt	nt
N#Cc1ccsc1NC(=O)CSc1ncnc2ccccc12	0.35	25.2	61.3*	90.6*[fluorescence artefact?]	-15.6	-2.2
CC(C)CSc1nc2c(c(=O)[nH]c(=O)n2C)n1CCc1ccccc1	-0.62	110.8	3.6	-6.5	-16.3	-7.2
O=C(CC(SCc1ccco1)c1ccc(O)cc1)c1cccs1 (configuration not stated)	0.83	45.4	12.7	13.3	87.3*	30.8
Cc1nnc(C)n1N1C(=O)c2cccc3cccc(c23)C1=O	1.66	107.5	-12.2	-30.2	-8.7	-3.6
O=C(NCCc1ccccc1)c1ccc(=O)oc1	1.04	120.1	0.7	-18.3	9.9	-0.4

Assay outcomes as filed in PubChem.
